Screening results: PubChem BioAssay, SRMLSC
The sample as a whole holds a higher share of hits than the screen did.
HCT116 PTEN-null – growth suppressors of cells with PTEN tumor suppressor deletion. AID 827. viability, % at 10 µM. 140,000 compounds, 1.2% hits. HCT116 PTEN-null viability, CellTiter-Glo, 60 h; active compounds read low;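 active = viability at or below a set limit, 4 SD under the median of all tested compounds, cut at about 3.7% in these data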;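 note: PTEN knockout HCT116 line with beta catenin targeted HCT116 as companion control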
HUVEC prolif 384 – blocks proliferation of human endothelial cells; HUVEC proliferation, CellTiter-Glo luminescence, 72 h; active compounds read low; viability, % at 10 µM (by protocol); 86,000 compounds, 1.1% hits;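 active = viability at or below 30%; inactive = viability above 30%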
H69AR growth 86K – growth inhibitors of human H69AR lung tumor cells | H69AR lung tumor viability, ATP luminescence, 72 h; active compounds read low | viability, % at 10 µM | 85,000 compounds, 6% hits;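 active = viability at or below 40%; inactive = viability above 40%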;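 note: multidrug resistant small cell line overexpressing MRP-1 efflux transporter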
Fibroblast inh – blocks proliferation of human lung fibroblasts; LL 47 human lung fibroblast viability, ATP luminescence; active compounds read low; viability, % at 10 µM; 85,000 compounds, 1.1% hits;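 active = viability at or below 50% in the single dose screen; inactive = viability above 50%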;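 note: compound exposure lasted 72 h before the ATP readout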
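Test system: LL 47 human lung fibroblasts / Quantity: 1,150 cells in each well / Medium: IMEM growth medium with 15% fetal bovine serum / Incubation: 72 h compound exposure at 37 °C after overnight plating / Detection: CellTiter-Glo luminescence measuring cellular ATP / Read-out: % viability versus median cells-only luminescence / Benchmarks: cell-only wells, no compound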
bCat KO growth – beta-catenin-lacking colon tumor cell growth suppression | viability, % at 10 µM | 140,000 compounds, 1.5% hits | HCT116 beta-catenin knockout viability, CellTiter-Glo, 60 h; active compounds read low;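 active = viability at or under a set limit, the compound median less 4 SD, cut at about 6% in these data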
Hits are given with their value; – = inactive; · = no result shown.

SMILES	HCT116 PTEN-null	HUVEC prolif 384	H69AR growth 86K	Fibroblast inh	bCat KO growth
Cc1oc(-c2ccc(Cl)cc2)nc1CN1CCCC(C(=O)NCc2ccccn2)C1 (stereo not drawn)	–	–	–	–	–
Cc1[nH]nc2c1C(c1ccoc1)C(C#N)=C(N)O2 (stereo not drawn)	–	–	–	–	–
CCOc1ccccc1C(=O)N1CCC(n2nnc3cc(C(F)(F)F)ccc32)CC1	–	–	38.9	–	–
CCC(C(=O)NNC(=O)c1cnccn1)c1ccccc1 (stereo not drawn)	–	·	·	·	–
Oc1ccc(-c2csc(-c3ccccc3)n2)cc1O	–	29.0	19.8	–	–
Cc1ccc(-c2nnn(CC(=O)N(c3ccc(F)cc3)C(C(=O)NC(C)(C)C)c3ccco3)n2)o1 (stereo not drawn)	–	–	32	–	–
Cc1nc([N+](=O)[O-])c(Br)n1CC(=O)c1ccc2ccccc2c1	–	–	0.4	–	–
Cc1nc(Sc2nnnn2C)c2c3c(sc2n1)CCC3	–	–	23	33	–
COc1ccc(CN2C(=O)CN=C2Nc2cc(C)ccc2C)cc1	–	–	40	–	–
CCOC(=O)CNC(=O)C(=O)c1c(O)[nH]c2ccccc12	–	–	–	48.1	–
CCCCNC(=O)Nc1nnc(-c2ccc(OCC)cc2)o1	–	–	–	–	–
c1nc(N2CCNCC2)c2sc3nc(N4CCOCC4)c4c(c3c2n1)CCC4	·	–	7.9	4.0	·
CCc1ccc(-c2cc(C(=O)N3N=C(C(F)F)CC3(O)C(F)F)c3ccccc3n2)cc1 (stereo not drawn)	3.5	·	·	·	–
O=C(Nc1ccc(O)c(-c2nc3ccccc3o2)c1)C1(c2ccc(Br)cc2)CCCC1	–	·	·	·	–
COC(=O)CSC1=C(C#N)C(c2ccsc2)CC(=O)N1 (stereo not drawn)	–	–	38	–	–
CC(=O)Nc1nc(C)c(-c2csc(Nc3cccc([N+](=O)[O-])c3)n2)s1	1.7	·	·	·	1.8
CCOC(=O)c1oc2ccccc2c1NC(=O)c1cccc(OC)c1	–	–	–	–	–
CCCCCc1nc2ccccc2c(=O)n1NC(=O)c1c(O)c2cccc3c2n(c1=O)CCC3	·	–	27.3	–	·
COc1ccc2cc3c(N)nn(C(=O)C4CCC(C(C)(C)C)CC4)c3nc2c1 (stereo not drawn)	–	·	·	·	–
O=C(CSc1ccc(Cl)cc1)Nc1cccc(-c2nc3ccccc3[nH]2)c1	–	·	·	·	–
Cn1cnc([N+](=O)[O-])c1Oc1ccc2ccccc2c1	–	·	·	·	–
CS(=O)(=O)N1CCC(C(=O)Nc2ccc(Oc3ccccc3)cc2)CC1	–	–	32	–	–
Cc1ccc(NC(=O)CC2C(=O)N(Cc3ccccc3)C(=S)N2NC(=O)c2ccccc2)c(C)c1 (stereo not drawn)	–	·	·	·	–
Cc1cccc(N2CCN(C(=O)c3ccncc3)CC2)c1C	–	–	21	–	–
Cn1cc([N+](=O)[O-])c(C(=O)Nc2cc(Oc3ccccc3)cc([N+](=O)[O-])c2)n1	1.7	·	·	·	1.6
SMILES	HCT116 PTEN-null	HUVEC prolif 384	H69AR growth 86K	Fibroblast inh	bCat KO growth
CC(=O)Oc1cc2c(cc1Cl)C1(CC(c3ccccc3Cl)O2)CC(C)(C)NC(=S)N1 (stereo not drawn)	2.0	–	32	–	2.0
Cc1ccc2nc(N(CCCN(C)C)C(=O)c3sc4ccccc4c3Cl)sc2c1	–	·	·	·	–
C=CCn1c(SCC(=O)c2c(N)n(C)c(=O)n(C)c2=O)nc2sc(C)c(C)c2c1=O	–	·	·	·	–
COC(=O)c1sccc1NC(=S)N1CCN(c2cccc(C)c2C)CC1	–	·	·	·	–
Nc1nonc1-c1nc2ccccc2n1CC(=O)NC1CCCC1	–	–	–	–	–
Cc1nnc(SCC(=O)NCc2cccs2)n1-c1ccccc1	–	–	–	–	–
COc1ccc(OC)c(C(=O)CSc2nccc(-c3ccc(Br)cc3)n2)c1	–	·	·	·	–
CCOc1ccccc1C1CC(=O)Nc2cc3c(cc21)OCO3 (stereo not drawn)	–	·	·	·	–
NC(=O)c1ccc(N=Cc2ccc([N+](=O)[O-])s2)cc1	1.3	·	·	·	1.6
O=[N+]([O-])c1ccc(N/N=C/c2ccc[nH]2)cc1	–	·	·	·	–
Cc1cccc(C(=O)Nc2ccc(C(=O)/C=C/c3cccnc3)cc2)c1	1.6	·	·	·	1.4
CS(=O)c1nc(-c2ccc(Br)cc2)cc(-c2ccccc2)c1C#N (stereo not drawn)	1.8	9.9	1.5	6.6	1.8
Cc1ccc(C)c(N2CCN(C(=O)Cc3cn(C)c4ccccc34)CC2)c1	–	–	–	–	–
Cc1[nH]c(=O)[nH]c(=O)c1NS(=O)(=O)c1ccccc1	–	·	·	·	–
CCc1ccc(C(=O)/C=C/c2ccc([N+](=O)[O-])o2)cc1	1.5	21.1	2.6	14.5	1.9
COc1ccccc1NC(c1cccnc1)c1ccc2cccnc2c1O (stereo not drawn)	–	·	·	·	–
O=c1oc2ccccc2c(Nc2ccc3ccccc3c2)c1[N+](=O)[O-]	–	–	19	–	–
Cc1c(C(N)=O)sc2ncn(CC(=O)N3CCC(C)CC3)c(=O)c12	–	–	–	–	–
CC(=O)c1sc(NC(=O)C2(F)C(F)(F)C(F)(F)C(F)(F)C(F)(F)C2(F)F)nc1C	–	–	12.5	–	–
COCCn1c(=NC(=O)c2cc(Cl)sc2Cl)sc2cc(S(N)(=O)=O)ccc21	2.3	·	·	·	–
Cc1ccc(S(=O)(=O)N(Cc2ccc(Cl)cc2)c2ccccc2C(=O)NCc2ccco2)cc1	–	·	·	·	–
COc1cc(NC(=O)c2ccc(C)cc2)c(OC)cc1NC(=O)CN1CCCCC1	–	–	–	–	–
C=C1C(=O)[C@@]23[C@H](O)C[C@@H]4C(C)(C)CC[C@H](O)[C@]4(C)[C@@H]2C[C@H](O)[C@@H]1[C@H]3O	–	·	·	·	–
CCNC(=S)Nc1ccc(Cl)c(C(F)(F)F)c1	–	·	·	·	–
Cc1cc(C(=O)CN2C(=O)NC(C)(c3cccc(Br)c3)C2=O)c(C)n1Cc1ccco1 (stereo not drawn)	3.4	–	–	–	1.8
SMILES	HCT116 PTEN-null	HUVEC prolif 384	H69AR growth 86K	Fibroblast inh	bCat KO growth
C=CCOC(=O)C1=C(C)NC(SC)=C(C#N)C1c1cccs1 (stereo not drawn)	–	–	20	–	–
O=C(Nc1ccc2nc(-c3ccco3)c(-c3ccco3)nc2c1)N1CCCCCC1	–	·	·	·	–
O=c1nccc(NCc2ccco2)[nH]1	–	–	–	–	–
CCOc1ccc(-c2nnn(CC(=O)Nc3ccccc3OC)n2)cc1OCC	–	–	11	–	–
O=C(COc1ccccc1C(=O)c1cnn(-c2ccccc2)c1)Nc1ccccc1	–	·	·	·	–
Cc1cccc(N2CCN(C(=O)c3ccncc3)CC2C)c1 (stereo not drawn)	–	–	29	–	–
COc1ccc(S(=O)(=O)Cc2ccc(C(=O)N3CCN(c4cccc(C)c4C)CC3)o2)cc1	–	–	22.7	–	–
